High-throughput results from PubChem.
S1P1 ag-PAM: S1P1 (human) agonism or agonism potentiation; activation, % at 9.5 µM; AID 449; P21453; S1P1 CRE-bla cells, forskolin, beta-lactamase FRET, potentiator mode; S1P1 agonist co-added at EC20, 2 nM; 100% = saturating reference agonist, 0% = basal; hit rate 0.57% among 56,000;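 active = activation above a cutoff set at the mean activation of all tested compounds plus 3 SD, cut at about 54% in these data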;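 also: forskolin at 4 µM as EC80 and the EC20 agonist is SEW2871; 100% = SEW2871 at its EC100 plus forskolin at EC80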
S1P3 ag: agonists of human S1P3 receptor; Q99500; S1P3 NFAT-BLA reporter cells, agonism, FRET ratio; relative to 1 µM S1P, basal subtracted; activation, % at 4.5 µM; hit rate 0.1% among 60,000;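 active = activation above the screen-wide mean plus 3 SD, cut at about 4.5% in these data, passing the limit was not always enough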
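Measure – % activation relative to 1 µM S1P (100%), per plate · System – stable CHO line with human S1P3, Gα16, NFAT-BLA reporter · Timing – cells plated overnight, compound 4 h 37 °C, substrate 2 h RT · Technique – fluorescent BLA substrate, ex 405 nm, em 460/535 nm ratio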
D1 allo mod: D1 dopamine receptor (human) allosteric modulation | P21728 | HEK293 D1, CRE-luciferase, dopamine EC30 potentiation; actives deviate in either direction | B-score at 10 µM | hit rate 5.9% among 58,000;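 active = luminescence count or its row- and column-corrected plate score outside the 99.7% band of the plate's sample wells, on either side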
M1 ag: M1 muscarinic receptor agonism. hit rate 3% among 64,000. CHO-M1 cells, Fluo-4 calcium fluorescence, agonist mode; active compounds read high. B-score at 10 µM;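 active = fluorescence rise, raw or as B-score row- and column-corrected plate score, outside the 99.7% band of its plate's samples, either direction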
M1 antag: M1 muscarinic receptor (rat) antagonism. hit rate 3.4% among 64,000. CHO-M1 cells, Fluo-4 calcium, ACh EC80 antagonist mode; active compounds read low. AID 628. B-score at 10 µM. P08482;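 active = calcium fluorescence response, raw or row-and-column corrected B-score, differing from the plate sample mean either way at a set confidence level, mostly lower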
Target sequence (P08482 whole entry, looked up): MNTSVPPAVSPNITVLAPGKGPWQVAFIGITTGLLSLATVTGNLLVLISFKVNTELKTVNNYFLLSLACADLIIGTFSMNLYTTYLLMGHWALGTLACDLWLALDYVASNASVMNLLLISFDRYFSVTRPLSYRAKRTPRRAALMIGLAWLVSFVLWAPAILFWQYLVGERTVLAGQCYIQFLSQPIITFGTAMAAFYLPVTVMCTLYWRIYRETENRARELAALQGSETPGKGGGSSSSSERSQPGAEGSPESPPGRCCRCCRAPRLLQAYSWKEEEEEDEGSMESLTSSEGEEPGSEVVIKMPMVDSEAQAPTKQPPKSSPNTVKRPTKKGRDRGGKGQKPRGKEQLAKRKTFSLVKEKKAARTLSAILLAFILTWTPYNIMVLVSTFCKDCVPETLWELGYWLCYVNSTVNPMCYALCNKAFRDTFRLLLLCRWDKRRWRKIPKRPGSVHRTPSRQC
Starred values were filed as active, the others as inactive; . = no result shown. Compounds with a hit are over-represented: about 11% of the library has one in this group of screens.

SMILES	S1P1 ag-PAM	S1P3 ag	D1 allo mod	M1 ag	M1 antag
CCn1c(SCC(=O)NCCOC)nc2sc(C)c(C)c2c1=O	-36.7	-0.2	0.83	-0.505	0.192
COC1(OC)N=C(NC(=O)Nc2ccccc2)C2(C#N)C(c3ccccc3)C12C#N (stereo not given)	14.6	-0.7	1.12	0.831	0.774
COc1cc2nc(N(C)C)nc(N)c2cc1OC	-41.0	0.3	-4.64*	-0.485	0.958
COc1ccc(NC(=O)NCCCN2CCN(c3cc(C)ccc3C)CC2)cc1	-12.0	-0.4	-6.12*	-0.93	-0.285
CCOC(=O)C1CCCN(c2nc3ccccc3nc2C(C#N)C(=O)NCc2ccccc2)C1 (stereo not given)	-6.5	-1.7	0.615	20.9*	0.0258
Cc1ccc(C(c2nnnn2C(C)(C)C)N(Cc2ccco2)Cc2cccs2)cc1 (stereo not given)	-14.3	-1.9	-2.18	6.46	0.188
O=C(O)CCc1ccc(-c2ccc(Cl)cc2)n1CC(=O)O	-15.4	-0.6	-3.68*	-0.634	0.182
Cc1cccc(-c2c3c(=O)n(C)c(=O)n(C)c3cn2-c2ccc(O)cc2)c1	-23.4	0.5	4.15	0.229	-0.0817
COC(=O)Cc1cc(=O)[nH]c(/N=C(\N)Nc2ccc(C)cc2C)n1	-13.7	0.3	-5.21*	1.54	0.0955
COc1ccc(-c2cc3nc(C)cc(C)n3n2)c(OC)c1	3.9	-0.2	0.351	0.364	0.972
Cn1c(=O)c2c3c(sc2n2c(SCC(=O)c4ccccc4)nnc12)COC(C)(C)C3	2.5	-3.8	.	-0.78	-2.89*
COc1ccc(OCCN2CCN(C3CC(=O)N(CCC(C)C)C3=O)CC2)cc1 (stereo not given)	.	.	0.321	-0.241	-1.62
COc1ccc(C2N(c3cc(Cl)ccc3OC)C(=O)C3CCCN32)cc1OC (stereo not given)	-31.8	-0.9	1.69	0.000685	0.0714
COc1ccc(-c2noc(CCCC(=O)NCCc3ccccc3)n2)cc1OC	-13.0	-0.9	0.595	-0.689	-1.3
O=C(NCCCn1ccnc1)C(Cc1ccccc1)N1C(=O)c2ccccc2C1=O (stereo not given)	3.5	-4.5	.	-0.116	0.371
CC(=O)c1ccc(NC(=O)CSc2nnc(NC(=O)CN3CCOCC3)s2)cc1	.	.	0.802	0.0888	-1.08
COc1ccc(CCC(=O)Nc2ccc(-c3noc(-c4ccc(OC)c(OC)c4)n3)cc2)cc1	34.0	-0.3	-0.0559	-0.444	-0.127
NC(=O)c1ccccc1NC(=O)CCCN1C(=O)CCC1=O	-5.2	-0.9	-0.0126	-0.316	0.275
Cc1ccc(C)c(S(=O)(=O)Nc2ccc3scnc3c2)c1	.	-0.6	1.1	0.865	0.45
COC(=O)[C@H](C)NC(=O)Nc1ccc(S(N)(=O)=O)cc1	-9.9	-1.1	0.295	0.411	1.59*
O=C(Nc1cccc2c1CCCC2)c1ccc(Br)o1	-9.4	-0.3	.	-0.0161	-0.736
Nc1ccccc1-c1nc2ccccc2[nH]1	4.0	-0.9	-0.732	-0.467	-0.656
CC1CCCN(C(=O)C2CCN(CC3CC=CCC3)CC2)C1 (stereo not given)	-15.8	-1.1	0.0157	0.0999	-0.537
O=C(Nc1ccc2nccnc2c1)c1cnccn1	.	.	.	-0.271	1.04
CCCCCn1c(N2CCN(c3cccc(Cl)c3)CC2)nc2c1c(=O)[nH]c(=O)n2C	5.6	-1.3	4.94*	-0.0388	-0.623
SMILES	S1P1 ag-PAM	S1P3 ag	D1 allo mod	M1 ag	M1 antag
O=C(Cn1nc(-c2ccccc2)ccc1=O)NCCN1CCN(Cc2ccccc2)CC1	5.8	-0.6	-4.97*	0.234	0.538
O=c1cc(O)nc2n1CCCS2	0.0	0.5	-0.249	0.663	0.106
Cc1ccc(C(=O)OCc2nnc(-c3ccccc3)o2)o1	-1.7	-0.6	0.721	0.666	-2.36
Clc1ccccc1Cn1nnc2c(Nc3ccccc3)ncnc21	-0.7	0.0	1.27	-0.0824	1.29
CCOc1ccc(CCNC(=O)C2CCC(=O)N2C2CCCCC2)cc1OCC (stereo not given)	-0.4	-0.9	0.647	1.31	0.442
Clc1ccc(-c2nnc(-c3ccccc3)o2)c(Cl)c1	-7.5	-0.7	-1.09	-0.352	0.229
Cc1ccc(NC(=O)NC2=N/C(=C(/C#N)C(=O)N3CCCC3)c3ccccc32)cc1	-17.0	-0.2	-3.8*	1.68	0.236
Cc1cc(C(=O)CSc2nnc(-c3ccncc3)n2-c2ccccc2)c(C)n1C	96.8*	0.3	-0.0734	-0.749	0.912
COc1ccc2cc(CCNC(=O)c3c(-c4ccccc4Cl)noc3C)c(=O)[nH]c2c1	-5.7	-0.2	-0.127	0.352	0.0142
O=C(c1ccc(Cl)cc1)N1CCCCC(Sc2nnc(-c3ccc4c(c3)OCO4)o2)C1=O (stereo not given)	15.5	0.9	-9.98*	-0.00681	-0.00534
COc1ccc(C(=O)Nc2cccc(OC)c2)cc1	-33.0	-0.7	-3.71*	0.0789	-0.144
c1ccc(/N=C2\N=C(Nc3ccccn3)c3ccccc32)nc1	-35.1	-0.8	14.4*	.	.
CCOc1ccc(-c2nc(-c3ccc(OC)cc3)no2)cc1OCC	98.4*	0.5	-2.91	-0.019	-0.0295
CC(=Nc1ccc2c(c1)nc(CO)n2C)C1=C(O)CC(C)(C)CC1=O	-12.4	-0.8	1.38	0.269	-0.134
COc1ccc(-c2nsc3c(N4CCCC4)ncnc23)cc1	-3.8	-1.2	-4.38*	-0.178	-0.541
C=C(C)Cn1c(N2CC(C)CC(C)C2)nc2c1c(=O)[nH]c(=O)n2C (stereo not given)	-14.7	-1.0	6.96*	1.17	0.359
CCCn1c(=O)c2ccccc2n2c(SCC(=O)c3ccccc3)nnc12	2.5	-0.6	0.0174	2.29	2.51*
CCOC(=O)C1CCCN(C(=O)c2cn(C)c3ccc(S(=O)(=O)N(C)C)cc3c2=O)C1 (stereo not given)	-22.4	-0.3	0.834	0.217	0.97*
Cc1nn(Cc2ccccc2)c2sc(C(=O)N3CCN(Cc4ccc5c(c4)OCO5)CC3)cc12	18.6	-0.2	-1.21	1.96	-1.33
Cc1ccc(CNC(=O)CSc2nc(N3CCCCC3)nc(N3CCCCC3)n2)cc1	-5.8	-1.4	-0.0518	0.81	0.34
CC(C)(C)n1ncc2c(=O)n(CC(=O)NCc3ccccc3)cnc21	-7.0	-0.9	-5.42*	0.86	0.966
CN1CCN(S(=O)(=O)c2ccc(NC(=O)c3csc4ccccc34)cc2)CC1	19.6	-0.3	-1.94*	0.279	-0.0287
COc1cccc(CNC(=O)Cn2cc3c(n2)CCCC3)c1	-12.0	0.3	-0.513	-0.386	0.173
Cc1ccccc1NC(=O)c1ccc(F)c(S(=O)(=O)N2CCN(c3ccccn3)CC2)c1	22.1	1.0	-2.18*	-1.57	0.0411
CCCCC(=O)NC1(C(F)(F)F)C(=O)Nc2c1c(=O)n(C)c(=O)n2C (stereo not given)	-6.6	1.4	-0.297	-0.291	1.51*
O=C1CC(C(=O)N2CCOCC2)C2(CCCC2)O1 (stereo not given)	-26.4	-1.5	-0.639	-0.0122	-0.0449
CCOC(=O)c1c(C)[nH]c(C(=O)C(C)OC(=O)c2cccc(OCc3c(C)noc3C)c2)c1C (stereo not given)	100.9*	-1.7	2.05	2.05	-0.0369
O=c1[nH]c2sc3c(c2c(=O)n1Cc1ccccc1)CCC3	-5.4	-0.8	.	0.00293	-0.209
Cc1nc(NC2=NCN(Cc3ccco3)CN2)nc2ccccc12	-22.5	-1.6	-0.288	-0.0551	-2.91*
CC(=O)c1ccc(NC(=O)c2ccn[nH]2)cc1	-10.0	0.3	-2.25*	-1.05	-0.0253
